Legend:
[1] = test system: Rattus norvegicus; experiment: Anticonvulsant activity was measured by maximal electroshock seizure test in rat by po administration; No effective response; type: functional, organism-based
In short: (§1)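 Maximal electroshock test in male albino Sprague–Dawley rats (100 g) after oral dosing, run at the previously determined time of peak effect. At least eight rats per group received various doses until at least two points lay between 0% and 100% protection. ED50 with 95% confidence interval was calculated. Single-dose entries report percent protection at that dose.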

[2] = test system: Mus musculus; experiment: Anticonvulsant activity was measured by maximal electroshock seizure test in mice by ip administration; No effective response; type: functional, organism-based
In short: (§2)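 Male albino CF No. 1 mice (18–25 g) were dosed ip and tested by maximal electroshock at the previously determined time of peak effect. Groups of at least eight mice received various doses until at least two points fell between 0% and 100% protection. ED50 and its 95% confidence interval were calculated. Single-dose entries give protection percentage at the indicated dose.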

[3] = test system: Rattus norvegicus; experiment: Minimal motor impairment activity of the compound was measured by […] in rat by po administration; No effective response; type: functional, organism-based
In short: (§3)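 Minimal motor impairment in male Sprague–Dawley rats (100 g) after oral dosing was judged at the time of peak effect. The criterion was overt ataxia, abnormal gait and stance, and/or loss of placing response and muscle tone. Groups had at least eight rats across various doses, and the median impairing dose with its 95% confidence interval was calculated.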

[4] = test system: Mus musculus; experiment: Minimal motor impairment activity of the compound was measured by Rotarod test in mice by ip administration; No effective response; type: functional, organism-based
In short: (§4)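 Rotorod neurotoxicity test in male albino CF No. 1 mice dosed ip, run at the time of peak effect. Impairment was defined as failure to keep equilibrium for 60 s in each of three trials on the rotating rod. With groups of at least eight mice across various doses, the median motor-impairing dose and its 95% confidence interval were calculated.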

[5] = test system: Rattus norvegicus; experiment: Minimal motor impairment activity by Rotarod test in rat following p.o. administration.; type: functional; conditions: po; in short: as §3
[6] = test system: Rattus norvegicus; experiment: Anticonvulsant activity was measured by maximal electroshock seizure test in rat by po administration; type: functional; in short: as §1
[7] = Partition coefficient (logP); type: physicochemical; conditions: octanol/water
[8] = test system: Mus musculus; experiment: Anticonvulsant activity was measured by maximal electroshock seizure test in mice by ip administration; type: functional; in short: as §2
[9] = test system: Mus musculus; experiment: Minimal motor impairment activity by Rotarod test in mice following i.p. administration.; type: functional; conditions: ip; in short: as §4
[10] = test system: Rattus norvegicus; experiment: Anticonvulsant activity was measured by maximal electroshock seizure test in rat by po administration at 50 mg/kg; type: functional; in short: as §1
[11] = test system: Rattus norvegicus; experiment: Minimal motor impairment activity was measured by Rotarod test in rat by po administration; type: functional; in short: as §3
[12] = test system: Mus musculus; experiment: Minimal motor impairment activity was measured by Rotarod test in mice by ip administration; type: functional; in short: as §4
[13] = test system: Mus musculus; experiment: Anticonvulsant activity was measured by maximal electroshock seizure test in mice by ip administration at 100 mg/kg; type: functional; conditions: route intraperitoneal; in short: as §2
[14] = test system: Mus musculus; experiment: Anticonvulsant activity (ED50) was measured by maximal electroshock seizure test in mice by ip administration; No effective response; type: functional, organism-based; in short: as §2
[15] = test system: Rattus norvegicus; experiment: Anticonvulsant activity was measured by maximal electroshock seizure test in rat by po administration at 25 mg/kg; type: functional; in short: as §1

| Compound | logP [7] | ED50 [5] | ED50 [6] | ED50 [8] | ED50 [9] | other results |
| --- | --- | --- | --- | --- | --- | --- |
| Clc1ccc(-c2cnoc2N2CCOCC2)cc1 |  |  |  |  |  | ED50 [1]: No effective response; ED50 [2]: No effective response; ED50 [3]: No effective response; ED50 [4]: No effective response |
| COC(=O)c1[nH]cc(-c2ccc(Cl)cc2)c1N1CCN(c2ccccc2)CC1 | 4.4 | > 500 mg/kg | 12.5 mg/kg | 175 mg/kg | > 500 mg/kg |  |
| CC(=O)c1[nH]cc(-c2ccc(Cl)cc2)c1N1CCOCC1 |  | > 100 mg/kg | 10.6 mg/kg | 72.6 mg/kg | 335 mg/kg |  |
| COC(=O)c1[nH]cc(-c2cccc(Br)c2)c1N1CCOCC1 |  |  |  |  |  | Protection [10]: 75%; ED50 [11]: > 50 mg/kg; ED50 [12]: > 300 mg/kg; Protection [13]: 100% |
| CN1CCN(C(=O)c2[nH]cc(-c3ccc(Cl)cc3)c2N2CCOCC2)CC1 | 3.3 | > 50 mg/kg |  |  | > 300 mg/kg | Protection [10]: 50%; ED50 [14]: No effective response |
| CC(C)COC(=O)c1[nH]cc(-c2ccc(Cl)cc2)c1N1CCOCC1 |  |  |  |  |  | ED50 [1]: No effective response; ED50 [2]: No effective response; ED50 [3]: No effective response; ED50 [4]: No effective response |
| COC(=O)c1[nH]cc(-c2ccc(Cl)cc2)c1N1CCOCC1 | 3.5 | > 500 mg/kg | 11.4 mg/kg | 58.1 mg/kg | 56.4 mg/kg |  |
| Clc1ccc(-c2c[nH]nc2N2CCOCC2)cc1 |  | > 50 mg/kg |  | 47 mg/kg | 300 mg/kg | Protection [10]: 100% |
| COC(=O)c1c(N2CCOCC2)c(-c2ccc(Cl)cc2)cn1C(=O)c1ccccc1 | 5.5 | > 500 mg/kg | 14 mg/kg | 43.7 mg/kg | 175 mg/kg |  |
| Cn1cc(-c2ccc(Cl)cc2)c(N2CCOCC2)c1C(=O)O | 2.3 |  |  |  |  |  |
| CCCNC(=O)c1[nH]cc(-c2ccc(Cl)cc2)c1N1CCOCC1 | 4.2 |  |  |  |  |  |

Continued, in another order:

| logP [7] | Compound | ED50 [5] | ED50 [6] | ED50 [8] | ED50 [9] | other results |
| --- | --- | --- | --- | --- | --- | --- |
| 3.7 | C=CCNC(=O)c1[nH]cc(-c2ccc(Cl)cc2)c1N1CCOCC1 |  |  |  |  |  |
| 3.9 | CCOC(=O)c1[nH]cc(-c2ccc(Cl)cc2)c1N1CCOCC1 | > 500 mg/kg | 7.9 mg/kg | 49.9 mg/kg | 158 mg/kg |  |
| 4.2 | Cn1cc(-c2ccc(Cl)cc2)c(N2CCOCC2)c1 |  |  |  |  |  |
| 1.8 | O=C(O)c1[nH]cc(-c2ccc(Cl)cc2)c1N1CCOCC1 | > 25 mg/kg |  |  | > 300 mg/kg | Protection [15]: 75% |
| 3.1 | COC(=O)c1c(N2CCOCC2)c(-c2ccc(Cl)cc2)cn1C(=O)N1CCOCC1 |  |  |  |  |  |

From ChEMBL document CHEMBL1131206, “Synthesis, anticonvulsant activity, and structure-activity relationships of sodium channel blocking 3-aminopyrroles” (J Med Chem, 1998)
